# How the values were obtained:
# [1] = tested on: Rattus norvegicus; assay: Volume of distribution in male rat at 1 mg/kg, iv and po; assay type: ADME, organism-based; parameters: dose 1 mg/kg, route oral; details: in vivo
# Summary of the method: (§1)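 Jugular-vein-cannulated rats got 1 mg/kg iv (tail vein) or po (gavage). Blood (0.2 mL) was drawn via the catheter into heparin tubes up to 24 h post-dose. Plasma was acidified with phosphoric acid and frozen, then extracted on C18 cartridges. Samples were quantified by LC-MS-MS with positive-ion MRM. Values are mean ± SD of three animals.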
# [2] = Half life in male rat at 1 mg/kg, iv and po; assay type: ADME, organism-based; parameters: dose 1 mg/kg, route oral; details: in vivo; summary of the method: as §1
# [3] = Lipophilicity, LogD at pH 7.4; assay type: physicochemical; details: buffer
# Summary of the method: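 Partition measured between 1-octanol and water at pH 7.4.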
# [4] = Tmax in male rat at 1 mg/kg, iv and po; assay type: ADME, organism-based; parameters: dose 1 mg/kg, route oral; details: in vivo; summary of the method: as §1
# [5] = Cmax in male rat at 1 mg/kg, iv and po; assay type: ADME, organism-based; parameters: dose 1 mg/kg, route oral; details: in vivo; summary of the method: as §1
# [6] = Oral bioavailability in male rat at 1 mg/kg, iv and po; assay type: ADME, organism-based; details: in vivo; summary of the method: as §1
# [7] = molecular target: T1, Neprilysin (Oryctolagus cuniculus, UniProt P08049); assay: Inhibition of rabbit NEP
# T1 sequence (P08049 whole entry): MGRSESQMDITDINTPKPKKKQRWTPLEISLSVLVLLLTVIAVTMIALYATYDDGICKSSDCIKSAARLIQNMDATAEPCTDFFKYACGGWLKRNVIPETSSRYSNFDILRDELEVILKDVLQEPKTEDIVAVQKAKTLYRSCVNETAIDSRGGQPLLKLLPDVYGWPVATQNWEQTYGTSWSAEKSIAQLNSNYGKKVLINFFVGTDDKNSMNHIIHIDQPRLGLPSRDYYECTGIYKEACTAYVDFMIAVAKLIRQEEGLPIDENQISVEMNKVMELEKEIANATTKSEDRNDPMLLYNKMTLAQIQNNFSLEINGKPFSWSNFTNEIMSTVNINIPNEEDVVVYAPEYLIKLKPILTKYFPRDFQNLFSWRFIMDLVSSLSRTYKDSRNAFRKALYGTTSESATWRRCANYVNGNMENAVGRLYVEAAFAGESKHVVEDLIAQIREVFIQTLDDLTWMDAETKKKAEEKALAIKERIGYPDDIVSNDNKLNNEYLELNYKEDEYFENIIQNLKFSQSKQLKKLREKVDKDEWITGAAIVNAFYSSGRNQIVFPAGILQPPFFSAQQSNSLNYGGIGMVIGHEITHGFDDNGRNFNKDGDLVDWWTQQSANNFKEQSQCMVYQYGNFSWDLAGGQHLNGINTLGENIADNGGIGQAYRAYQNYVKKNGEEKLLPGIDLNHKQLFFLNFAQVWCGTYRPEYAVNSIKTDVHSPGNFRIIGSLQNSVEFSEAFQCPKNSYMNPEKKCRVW
# Summary of the method: (§2)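 Fluorogenic substrate o-aminobenzoyl-D-Arg-Arg-Leu-ethylenediamine-2,4-dinitrophenyl in 50 mM Tris·Cl pH 7.4 (inhibitor dilutions with 4% DMSO). Enzyme was diluted to ≤10% conversion; incubation 1 h at 37 °C, stopped with phosphoramidon. 10-point half-log dilution series, duplicate points.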
# [8] = Apparent permeability from apical to basolateral side of the Caco-2 cell membrane at pH 7.4 at 25 uM; assay type: ADME, cell-based; details: human, Caco-2, pH 7.4
# [9] = Apparent permeability from basolateral to apical side of the Caco-2 cell membrane at pH 7.4 at 25 uM; assay type: ADME, cell-based; details: human, Caco-2, pH 7.4
# [10] = Stability in human liver microsome at 1 uM in presence of 0.5 uM CYP; assay type: ADME; details: liver microsomes, read-out: Stability
# Summary of the method: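 Substrate disappearance in human liver microsomes, 1 µM compound, 0.5 µM CYP.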
# [11] = Stability in rat liver microsome; assay type: ADME; details: liver microsomes, read-out: Stability
# [12] = molecular target: T2, Endothelin-converting enzyme 1 (Homo sapiens, UniProt P42892); assay: Inhibition of human ECE1
# T2 sequence (P42892 whole entry): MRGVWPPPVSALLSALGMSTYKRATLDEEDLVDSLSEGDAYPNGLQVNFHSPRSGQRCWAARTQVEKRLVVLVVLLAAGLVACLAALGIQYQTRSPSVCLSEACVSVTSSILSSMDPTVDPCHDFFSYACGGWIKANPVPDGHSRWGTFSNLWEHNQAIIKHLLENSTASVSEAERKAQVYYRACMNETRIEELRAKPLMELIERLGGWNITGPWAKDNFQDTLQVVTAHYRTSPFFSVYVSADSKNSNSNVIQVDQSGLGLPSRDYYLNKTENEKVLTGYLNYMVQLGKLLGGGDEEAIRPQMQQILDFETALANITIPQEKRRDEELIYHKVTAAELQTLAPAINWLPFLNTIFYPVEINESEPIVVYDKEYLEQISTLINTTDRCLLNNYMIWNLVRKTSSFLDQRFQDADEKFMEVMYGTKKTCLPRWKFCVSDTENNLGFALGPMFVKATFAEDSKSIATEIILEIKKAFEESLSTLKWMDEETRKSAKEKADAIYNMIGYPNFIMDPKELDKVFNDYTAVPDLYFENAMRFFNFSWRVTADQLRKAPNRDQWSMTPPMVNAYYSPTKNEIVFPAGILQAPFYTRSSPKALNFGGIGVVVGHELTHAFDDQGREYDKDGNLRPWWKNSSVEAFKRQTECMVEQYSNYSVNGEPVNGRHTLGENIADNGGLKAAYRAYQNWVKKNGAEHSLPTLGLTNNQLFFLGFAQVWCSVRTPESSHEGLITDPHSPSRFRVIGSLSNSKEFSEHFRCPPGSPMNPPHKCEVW
# Summary of the method: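 Enzyme: recombinant human ECE-1 extracellular domain (aa 73-753), taken from the media of transiently transfected CHO cells. Assay in 100 mM HEPES-KOH pH 7.0/1% DMSO with 1 µM big ET-1, 1 h at 37 °C. Stopped with an equal volume of 10 mM EDTA. ET-1 formed was read by ELISA, with enzyme diluted to give OD ≈1.0. Inhibitors were tested at a range of concentrations as % inhibition.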
# [13] = molecular target: T3, Neprilysin (Rattus norvegicus, UniProt P07861); assay: Inhibition of rat NEP; summary of the method: as §2
# T3 sequence (P07861 whole entry): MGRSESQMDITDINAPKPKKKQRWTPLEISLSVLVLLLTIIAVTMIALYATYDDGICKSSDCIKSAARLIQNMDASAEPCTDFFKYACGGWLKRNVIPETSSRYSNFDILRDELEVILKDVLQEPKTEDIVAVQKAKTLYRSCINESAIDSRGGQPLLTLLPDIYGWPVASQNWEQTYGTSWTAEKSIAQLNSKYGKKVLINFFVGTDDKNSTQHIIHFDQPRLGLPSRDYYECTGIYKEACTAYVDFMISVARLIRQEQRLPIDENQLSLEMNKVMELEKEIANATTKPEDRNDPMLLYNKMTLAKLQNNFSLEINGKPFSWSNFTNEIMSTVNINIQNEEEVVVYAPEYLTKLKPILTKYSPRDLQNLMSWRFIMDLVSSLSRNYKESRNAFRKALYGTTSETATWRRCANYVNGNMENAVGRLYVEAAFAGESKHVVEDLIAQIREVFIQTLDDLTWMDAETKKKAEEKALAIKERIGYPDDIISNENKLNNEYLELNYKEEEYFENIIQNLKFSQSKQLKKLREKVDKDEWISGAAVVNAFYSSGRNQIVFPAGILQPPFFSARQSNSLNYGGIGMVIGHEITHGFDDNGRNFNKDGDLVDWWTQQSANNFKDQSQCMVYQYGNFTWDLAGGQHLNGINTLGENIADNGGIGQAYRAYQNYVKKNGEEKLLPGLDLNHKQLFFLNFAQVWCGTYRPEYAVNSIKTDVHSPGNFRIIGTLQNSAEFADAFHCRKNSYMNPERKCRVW
# [14] = Percent of unbound ligand in male rat at 1 mg/kg, iv and po; assay type: ADME, organism-based; parameters: dose 1 mg/kg, route oral; details: in vivo
# Summary of the method: (§3)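 Fraction unbound in rat plasma was measured at 1 µg/mL by equilibrium dialysis against isotonic Krebs-Ringer bicarbonate buffer, pH 7.4.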
# [15] = tested on: Rattus norvegicus; assay: Volume of distribution in female rat at 1 mg/kg, iv and po; assay type: ADME, organism-based; parameters: dose 1 mg/kg, route oral; details: in vivo; summary of the method: as §1
# [16] = Half life in female rat at 1 mg/kg, iv and po; assay type: ADME, organism-based; parameters: dose 1 mg/kg, route oral; details: in vivo; summary of the method: as §1
# [17] = Tmax in female rat at 1 mg/kg, iv and po; assay type: ADME, organism-based; parameters: dose 1 mg/kg, route oral; details: in vivo; summary of the method: as §1
# [18] = Cmax in female rat at 1 mg/kg, iv and po; assay type: ADME, organism-based; parameters: dose 1 mg/kg, route oral; details: in vivo; summary of the method: as §1
# [19] = Percent of unbound ligand in female rat at 1 mg/kg, iv and po; assay type: ADME, organism-based; parameters: dose 1 mg/kg, route oral; details: in vivo; summary of the method: as §3
# [20] = Oral bioavailability in female rat at 1 mg/kg, iv and po; assay type: ADME, organism-based; details: in vivo; summary of the method: as §1
Vdss [1],half-life [2],logD [3],Tmax [4],Cmax [5],bioavailability [6],Papp A→B at 25 µM [8],Papp B→A at 25 µM [9],half-life at 1 µM [10],IC50 [12],Structure (SMILES),other results
,,,,,,< 1 ×10⁻⁶ cm/s,2 ×10⁻⁶ cm/s,> 2 h,> 3 µM,CCC[C@H](CC1(C(=O)Nc2nnc(C)s2)CCCC1)C(=O)O,
,,,,,,,,,> 3 µM,CCC[C@@H](CC1(C(=O)Nc2nnc(CC)s2)CCCC1)C(=O)O,
,,0.1,,,,,,,,CCCC(CC1(C(=O)Nc2nnc(C)s2)CCCC1)C(=O)O (racemic),

# More lines, now with the values behind:
Structure (SMILES),Vdss [1],half-life [2],logD [3],Tmax [4],Cmax [5],bioavailability [6],Papp A→B at 25 µM [8],Papp B→A at 25 µM [9],half-life at 1 µM [10],IC50 [12],other results
CCCC(CC1(C(=O)NC2(CO)Cc3ccccc3C2)CCCC1)C(=O)O (racemic),3.9 L/kg,2 h,1.1,0.25 h,311 ng/mL,108%,,,,,
CCC[C@H](CC1(C(=O)Nc2nnc(CC)s2)CCCC1)C(=O)O,0.4 L/kg,1.7 h,,1 h,1180 ng/mL,103%,9 ×10⁻⁶ cm/s,14 ×10⁻⁶ cm/s,> 2 h,> 3 µM,IC50 [7]: 0.0102 µM; half-life [11]: > 2 h; IC50 [13]: 0.0143 µM; Fu [14]: 10.6%; Vdss [15]: 0.9 L/kg; half-life [16]: 2.1 h; Tmax [17]: 1 h; Cmax [18]: 1460 ng/mL; Fu [19]: 13%; bioavailability [20]: 131%
CCCC(CC1(C(=O)Nc2nnc(CC)s2)CCCC1)C(=O)O (racemic),,,0.5,,,,,,,,
CCC[C@@H](CC1(C(=O)NC2(CO)Cc3ccccc3C2)CCCC1)C(=O)O,,,,,,,,,,> 3 µM,
CCC[C@H](CC1(C(=O)NC2(CO)Cc3ccccc3C2)CCCC1)C(=O)O,4.7 L/kg,1.5 h,,0.25 h,233 ng/mL,144%,6 ×10⁻⁶ cm/s,10 ×10⁻⁶ cm/s,1.03 h,> 3 µM,half-life [11]: > 2 h; Fu [14]: 24.3%
